LMPTP inh – LMPTP phosphatase inhibitors, primary screen, biochemical, fluorescence intensity, uHTS | Low molecular weight phosphotyrosine protein phosphatase (Homo sapiens), P24666 | recombinant LMPTP-A, OMFP fluorogenic substrate | inhibition, % at 20 µM | 0.22% of 360,000 active | AID 651560, 2012;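 active = compounds that cut the enzyme signal by at least half of the control window in the single-dose screen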;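 also: plate controls were DMSO wells with enzyme plus substrate for no effect and substrate without enzyme for full effect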
Target sequence (P24666 whole entry, looked up): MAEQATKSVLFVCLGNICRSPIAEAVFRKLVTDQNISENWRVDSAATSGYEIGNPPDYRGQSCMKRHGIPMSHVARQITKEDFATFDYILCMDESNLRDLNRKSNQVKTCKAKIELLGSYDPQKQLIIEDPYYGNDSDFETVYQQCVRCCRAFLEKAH
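Test system: LMPTP-A phosphatase enzyme. Amount: LMPTP-A at 0.625 nM final in the reaction. Reagent: OMFP substrate, 400 µM final. Times: 50 min at room temperature. Signal: endpoint fluorescence intensity from OMFP dephosphorylation. Read-out basis: % inhibition. Benchmarks: no-enzyme and uninhibited controls.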
NadD block – inhibitors of S. aureus NadD, primary screen, biochemical, colorimetric, uHTS. Nicotinate-nucleotide adenylyltransferase NadD (Staphylococcus aureus N315). purified NadD enzyme, colorimetric absorbance read-out. inhibition, % at 20 µM. 0.78% of 360,000 active; in the data active = inhibition above about 26%
STEP inh – STEP phosphatase inhibitors, primary screen, biochemical, fluorescence intensity, uHTS; recombinant STEP, OMFP fluorogenic substrate; inhibition, % at 20 µM; 0.25% of 360,000 active; AID 588621, 2011;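 active = inhibition at 20 µM, scaled per plate between control wells, above about 37%, limit read from the data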;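 also: 0% = DMSO with enzyme and substrate and 100% = substrate only without enzyme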
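Test system: STEP tyrosine phosphatase / Reagent: OMFP at 25 µM / Doses: 20 µM, 1% DMSO / Read-out: percent inhibition scaled to no-enzyme and uninhibited-enzyme controls, plate-pattern corrected / Detection: FITC-channel fluorescence of OMFP product / Medium: Bis-Tris buffer pH 6.0, 2.5 mM DTT, 0.005% Tween 20 / Schedule: 20 min at room temperature, dark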
Scp-1 inhibitor – Scp-1 phosphatase inhibitors, primary screen, biochemical, colorimetric, uHTS; Carboxy-terminal domain RNA polymerase II polypeptide A small phosphatase 1 (Homo …; Recombinant Scp1, phosphopeptide, malachite green phosphate absorbance; inhibition, % at 20 µM; 0.88% of 340,000 active; AID 493091, 2011;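 active = inhibition above about 50% at 20 µM, limit read from the data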;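 also: plate controls were DMSO wells with enzyme for no effect and wells lacking enzyme for full effect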
Target sequence (Q9GZU7 76-261 limits assumed): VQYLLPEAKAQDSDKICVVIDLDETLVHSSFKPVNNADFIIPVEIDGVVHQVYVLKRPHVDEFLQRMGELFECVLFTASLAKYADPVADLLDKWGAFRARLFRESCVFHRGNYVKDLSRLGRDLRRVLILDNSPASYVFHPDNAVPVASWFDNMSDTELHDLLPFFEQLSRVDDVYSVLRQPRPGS
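System: truncated SCP-1 phosphatase (76-261aa); medium: Tris acetate buffer pH 5.5 with MgCl2 and Tween-20; incubation: 45 min room-temperature reaction, 5 min colour, 30 min stabiliser; compound: single 20 µM dose, 1% DMSO; reagent: Phosphorylated 17-residue peptide substrate; read-out: % inhibition at 20 µM; technique: colorimetric free-phosphate detection, absorbance 630 nm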
DNMT1 block – human DNMT1 methyltransferase inhibitors, primary screen, biochemical, molecular beacon, fluorescence, HinP1I cleavage, uHTS; DNA (cytosine-5)-methyltransferase 1 (Homo sapiens), P26358; inhibition (reported as % activation of signal), % at 10 µM; AID 588458, 2011; 0.83% of 360,000 active; in the data active = inhibition above about 50%
SUMO1-SIM PPI – modulators of SUMO1 protein-protein interactions, primary screen, biochemical, uHTS | SUMO1 binding to a labelled peptide, TR-FRET, 1 h | 0.33% of 360,000 active | AID 602429, 2012 | Small ubiquitin-related modifier 1 (Homo sapiens), P63165 | inhibition, % at 20 µM; in the data active = inhibition above about 37%
Target sequence (P63165 whole entry, looked up): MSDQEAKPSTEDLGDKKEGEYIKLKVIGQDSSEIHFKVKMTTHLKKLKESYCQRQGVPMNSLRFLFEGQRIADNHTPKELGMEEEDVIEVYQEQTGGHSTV
Scp-1 conf – Scp-1 phosphatase inhibitors, retest, confirmation, biochemical, colorimetric, single concentration | shares compounds with Scp-1 inhibitor | recombinant SCP-1 catalytic domain, phosphate release, malachite green absorbance | inhibition, % at 20 µM | 61% of 2,500 active;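 also: plate controls were DMSO with enzyme for no effect and buffer wells lacking enzyme for full effect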
MG interference – colorimetric readout interference by compounds, confirmation, artefact control for Scp-1 inhibitor project, biochemical, single concentration. AID 540313, 2011. Colorimetric interference counterscreen, malachite green absorbance 630 nm. shares compounds with Scp-1 inhibitor. apparent inhibition (interference), % at 20 µM. 2,500 tested, under 10 active;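 also: compounds added after enzyme reaction finished so only phosphate colour detection is probed; plate controls were DMSO wells with completed Scp-1 reaction for no effect and substrate wells lacking enzyme for full effect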
Scp1 DSF – Scp-1 binding by thermal shift, confirmation, orthogonal assay for Scp-1 inhibitor project, biophysical, differential scanning fluorimetry; shares compounds with Scp-1 inhibitor; Recombinant SCP1, Sypro Orange thermal shift Tm; thermal shift relative to vanadate control, % at 40 µM; 25% of 1,500 active;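 active = substances whose mean melting-temperature shift, as a percentage of the reference inhibitor's shift, reaches about 5.3%, limit read from the data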;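 also: 0% = Tm of DMSO wells and 100% = Tm with sodium orthovanadate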
Beacon interf DR – spectral interference with molecular beacon fluorescence, dose response, artefact control for DNMT1 inhibitor project, biochemical, fluorescent molecular beacon | shares compounds with DNMT1 block | spectral interference counter-screen | 200 tested, under 10 active | IC50, µM; call rule not given here
DNMT1 confirm – DNMT1 methyltransferase inhibitor retest, confirmation, biochemical, molecular beacon, fluorescence, single concentration | inhibition, % at 10 µM | shares compounds with DNMT1 block | DNMT1 molecular beacon HinP1I cleavage | 8% of 2,300 active | AID 602385, 2012;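 active = average inhibition of at least 30% in the single-concentration confirmation test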
DNMT1 interf – shows spectral interference in the DNMT1 beacon assay. activation (fluorescence interference), % at 10 µM. 1% of 2,300 active. DNMT1 molecular beacon spectral interference counterscreen, fluorescence 485/520. AID 602387. shares compounds with DNMT1 block;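 active = activation of at least 30% at 10 µM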;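 also: DNMT1 catalytic domain with a HinP1I cleavage step and a FAM/dabcyl DNA beacon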
An asterisk follows results filed as active. An excerpt weighted towards active compounds, which were near 2.4% of everything screened.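 The calls were made as follows, unless noted: active = inhibition of at least 30% at 20 µM; inactive = the rest.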

`CCOc1cc(C=C2C(=O)NC(=O)NC2=O)ccc1OCC(=O)N1CCOCC1` gave LMPTP inh -0.8, NadD block -0.4, STEP inh -3.0, Scp-1 inhibitor -2.6, DNMT1 block -12.4 and SUMO1-SIM PPI -2.8.
Screening Cn1cccc1/C=C1\C(=O)NC(=O)N(Cc2ccco2)C1=O returned LMPTP inh 41.4, NadD block 4.7, STEP inh 56.2*, Scp-1 inhibitor 79.8*, DNMT1 block 104.0*, SUMO1-SIM PPI 15.1, Scp-1 conf 45.0*, MG interference -23.2, Scp1 DSF 8.1*, DNMT1 confirm 19.5 and DNMT1 interf 1.7.
For Cc1cc(/C=C2\C(=O)NC(=O)N(c3cccc(F)c3)C2=O)c(C)n1-c1ccc(C(=O)O)c(Cl)c1 the results were LMPTP inh 1.0, NadD block -2.8, STEP inh 19.3, Scp-1 inhibitor 50.9*, DNMT1 block 59.9*, SUMO1-SIM PPI 1.2, Scp-1 conf 57.7*, MG interference 3.1 and Scp1 DSF 0.3.
O=C1NC(=S)NC(=O)C1=Cc1ccc(OCC(=O)N2CCCC2)cc1 was read as LMPTP inh -0.1, NadD block -4.3, STEP inh 1.3, Scp-1 inhibitor 51.2*, DNMT1 block 8.5, SUMO1-SIM PPI 11.4, Scp-1 conf 51.3*, MG interference -10.4 and Scp1 DSF -13.2.
O=C1C2CCCC1C(N1CCCCC1)CC2 (configuration not stated) was read as LMPTP inh -3.6, NadD block -1.2, STEP inh -5.0, Scp-1 inhibitor 0.3, DNMT1 block 0.2 and SUMO1-SIM PPI 4.5.
For Cc1cc(/C=C2\C(=O)NC(=O)N(Cc3ccccc3Cl)C2=O)c(C)n1-c1ccc(C(=O)O)cc1 the results were LMPTP inh 7.0, NadD block 10.8, STEP inh 2.5, Scp-1 inhibitor 66.2*, DNMT1 block 70.9*, SUMO1-SIM PPI 20.5, Scp-1 conf 66.6*, MG interference -10.4 and Scp1 DSF -0.9.
CN(C)c1cccc2c(C#N)ccc(N(C)C)c12 was read as LMPTP inh -2.0, NadD block 0.3, STEP inh -0.1, Scp-1 inhibitor 3.4, DNMT1 block -2.7 and SUMO1-SIM PPI -7.1.
For O=C(O)Cn1cc(/C=C2\C(=O)NC(=O)N(c3ccc(Cl)cc3)C2=O)c2ccccc21 the results were LMPTP inh 1.0, NadD block -1.5, STEP inh -0.3, Scp-1 inhibitor -11.0, DNMT1 block 67.5*, SUMO1-SIM PPI 1.1, DNMT1 confirm 5.0 and DNMT1 interf 3.4.
Screening C(#CCN1CCCCC1)CN1CCCCC1 returned LMPTP inh -0.5, NadD block 0.6, STEP inh -0.3, DNMT1 block -3.2 and SUMO1-SIM PPI 23.2.
Cc1ccc(S(=O)(=O)Cc2ccc(C(=O)N3CCC4(CC3)OCCO4)o2)cc1 was read as LMPTP inh -0.8, NadD block -0.3, STEP inh 4.2, Scp-1 inhibitor 57.5*, DNMT1 block 58.4*, SUMO1-SIM PPI -0.5, Scp-1 conf 51.9*, MG interference -7.9, Scp1 DSF 1.4, DNMT1 confirm 1.4 and DNMT1 interf 2.8.
S=P1(Oc2ccccc2)Nc2ccccc2N1 was read as LMPTP inh 0.5, NadD block -4.4, STEP inh -4.5, Scp-1 inhibitor -15.3, DNMT1 block -5.7 and SUMO1-SIM PPI 8.1.
For COc1ccc(C(c2nnnn2-c2ccc3c(c2)OCCO3)N2CCC3(CC2)C(=O)NCN3c2ccccc2)cc1 (configuration not stated) the results were LMPTP inh 2.7, NadD block 8.9, STEP inh 4.1, DNMT1 block -11.2 and SUMO1-SIM PPI 2.2.
Screening Cc1cc(/C=C2\C(=O)NC(=O)N(Cc3ccccc3)C2=O)c(C)n1-c1ccc(Cl)c(C(=O)O)c1 returned LMPTP inh 16.4, NadD block 7.4, STEP inh 83.7*, Scp-1 inhibitor 72.2*, DNMT1 block 103.2*, SUMO1-SIM PPI 32.3, Scp-1 conf 60.4*, MG interference -19.4, Scp1 DSF 8.7*, Beacon interf DR >99, DNMT1 confirm 72.5* and DNMT1 interf -1.3.
For CC1(C)C(c2ccccc2)=NC(c2cccnc2)N1O (configuration not stated) the results were LMPTP inh -0.9, NadD block 1.9, STEP inh -1.6, Scp-1 inhibitor 13.5, DNMT1 block 10.7 and SUMO1-SIM PPI -0.4.
Screening Cc1ccc(-n2c(C)cc(/C=C3/C(=O)NC(=O)N(Cc4ccco4)C3=O)c2C)cc1 returned LMPTP inh 2.2, NadD block 14.4, STEP inh 1.9, Scp-1 inhibitor 8.7, DNMT1 block 41.2 and SUMO1-SIM PPI 0.9.
For O=C(O)Cn1cc(C=C2C(=O)NC(=O)NC2=O)c2ccccc21 the results were LMPTP inh 0.1, NadD block -1.0, STEP inh 3.0, Scp-1 inhibitor 5.3, DNMT1 block 4.9 and SUMO1-SIM PPI -14.5.

Screens deposited in PubChem BioAssay by Sanford-Burnham Center for Chemical Genomics.
